ChEMBL document CHEMBL4513216, “Probing the Open Global Health Chemical Diversity Library for Multistage-Active Starting Points for Next-Generation Antimalarials” (ACS Infect Dis, 2020)

Assay: Toxicity liver stage against HepG2, at 10uM
Type: cell-based
Parameters: test concentration 10 uM, cell line HepG2-A16-CD81EGFP
Conditions: human, HepG2-A16-CD81EGFP cells; read-out: INHIBITION
How it was run: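 Uninfected HepG2-A16-CD81EGFP cells, 3 × 10^3 per well, 1536-well, plated on prespotted compound at 10 μM final, parasite-free screening media added to match infected plates; puromycin 10 μM positive, DMSO 0.5% negative; run in parallel with 48 h PbLuc assay at 37 °C, 5% CO2; viability by CellTiter-Glo luminescence, normalized to controls.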

| SMILES | cytotoxicity at 10 µM |
| --- | --- |
| Cc1n[nH]c2c1C(c1ccc(Cl)cc1)SCC(=O)N2 (configuration not stated) | 19.2% |
| CCOc1nc2cnccc2n(CC(=O)NCc2ccco2)c1=O | -8.84% |
| CCCC(O)CN1CC(C)(C)CN(C(=O)c2ccc(Cl)cc2)CC1=O (configuration not stated) | 2.78% |
| CCOC(=O)[C@@H]1CN2CCNC[C@@H]2[C@H]1c1ccccc1 | 3.88% |
| CCCn1[nH]c(CNc2cccc(Cl)c2)nc1=O | 0.566% |
| O=C(NCC(Cc1cccc(F)c1)N1CCCC1=O)c1ccc(=O)[nH]n1 (configuration not stated) | -0.634% |
| O=C(Cn1cccn1)N1CCC(Oc2cnccn2)CC1 | 7.11% |
| COc1cc(C(=O)NCCc2ccccc2OC)on1 | 0.409% |
| NC(=O)N1CC[C@H](O)[C@@H]1Cc1ccccc1 | 3.32% |
| Cc1nc(CN2CCc3nc(NC(C)C)nc(C)c3C2)cs1 | 2.53% |
| CS(=O)(=O)NC[C@]12COC[C@H]1CN(C(=O)CCc1ccccc1)C2 | -1.23% |
| Cc1ccccc1CS(=O)(=O)c1nnc(C(C)NC(=O)OC(C)(C)C)o1 (configuration not stated) | -1% |
| Cc1c(S(=O)(=O)NCC(C)C)cnn1C | 4.54% |
| Cc1ccc(CNc2n[nH]c(C)n2)cc1 | -2.25% |
| CCc1cc(=O)n(CC(=O)N2CCCC2)c(-c2cccc(F)c2)n1 | 6.75% |
| CN1CCCC(c2nnc3n2CCN(S(=O)(=O)c2ccccc2Cl)C3)C1 (configuration not stated) | -2.92% |
| Cc1cc(N(C)C)cc(C2CCN(S(=O)(=O)c3cccs3)C2)n1 (configuration not stated) | 7.17% |
| O=c1c(CN2CC3CCCN3C[C@@H]2CCO)coc2ccc(Cl)cc12 (some centres not stated) | 3.19% |
| CC(C(=O)NCc1cccs1)N1CCN(Cc2nccn2C)CC1 (configuration not stated) | -14.5% |
| CN(Cc1cnn(C)c1)CC(O)c1ccc2c(c1)OCO2 (configuration not stated) | -9.98% |
| N#Cc1cc(F)ccc1Cn1cncn1 | 11.4% |
| CC(C(=O)NC1CC1)S(=O)(=O)Cc1noc(C(C)(C)C)n1 (configuration not stated) | 9.42% |
| Cc1ccccc1C(=O)NCC(=O)NCc1ccccn1 | -11.9% |

| SMILES | cytotoxicity at 10 µM |
| --- | --- |
| NC(=O)CCCNC(=O)Cc1csc(Cc2ccccn2)n1 | -4.56% |
| COc1cc2c(cc1CNC(=O)Cc1cc(C)[nH]n1)OC(C)C2 (configuration not stated) | -13.8% |
| NS(=O)(=O)CCNC(=O)c1cc(Br)c2c(c1)OCCO2 | 1.06% |
| COc1cc(C)ccc1OCC(=O)NS(=O)(=O)c1cc(F)ccc1F | 2.15% |
| CCc1cccc(NS(=O)(=O)c2cc(C)c(C(=O)O)s2)c1 | -1.23% |
| N#Cc1cccnc1NCCNC(=O)N1CCN2CCCCC2C1 (configuration not stated) | 0.242% |
| CC(CNS(=O)(=O)c1cccc(Cl)c1)N1CCN(C)CC1 (configuration not stated) | 9.26% |
| COC(=O)CCN1CCC(C(=O)c2cc(F)ccc2F)CC1 | -11.1% |
| CCn1cnnc1C1CCN(C(=O)c2c(C)oc(C)c2C)CC1 | 5.89% |
| CCN(CC(=O)NC(C)C)C(=O)c1ccc(-c2ccsc2)nc1C | -0.908% |
| CC(CNC(=O)Nc1ccc(F)cc1Br)N1CCOCC1 (configuration not stated) | 9.21% |
| CCOC(C)c1noc(CN2CCCN(c3ccccn3)CC2)n1 (configuration not stated) | -4.05% |
| O=C(NS(=O)(=O)c1ccc(C2CCCCC2)cc1)C1COCCO1 (configuration not stated) | 7.02% |
| CCN(CC(=O)N(C)C)C(=O)C(C)(C)c1ccc2c(c1)OCCO2 | 1.22% |
| Cc1occc1C(=O)NC1CCN(C(=O)Nc2cccnc2)CC1 | 8.98% |
| Cc1cccc(CCNC(=O)CCS(=O)(=O)C2CCCC2)c1 | 9.27% |
| Cc1cccc(C2CCCN2C(=O)CN(C)S(C)(=O)=O)c1C (configuration not stated) | 12.3% |
| CCOCC(=O)NC(C#N)c1cnn(-c2ccccc2)c1 (configuration not stated) | -4.39% |
| Cc1ccnc(NCc2ccccc2N2CCOCC2)n1 | -0.268% |
| CN1CCN(c2ccc(Br)cc2NC(=O)c2ccco2)CC1 | -6.09% |
| CCOCC(=O)Nc1cccnc1-n1ccnc1C | 3.62% |
| CC(C)CCN1CCN(C(=O)c2ccc(=O)[nH]n2)CC1 | -6.96% |
| Cc1nc(NC(=O)OC(C)(C)C)sc1C(=O)O | 7.89% |

| SMILES | cytotoxicity at 10 µM |
| --- | --- |
| c1ccc2nc(NCC3(N4CCOCC4)CCSC3)cnc2c1 (configuration not stated) | 12.7% |
| CC(CCc1ccccc1)N1CCC(C(=O)NCc2ccccc2)CC1 (configuration not stated) | 11% |
| CCn1ncc(C(=O)NCc2ccc(C)c(OC)c2)c1C(F)(F)F | 10.2% |
| O=C1CCC(C(=O)Nc2cnn(-c3ccccc3Br)c2)N1 (configuration not stated) | 3.56% |
| CC(C)c1noc(CCCC(=O)NCCOc2ccccc2)n1 | 1.03% |
| CCc1nc(C2CCCN2Cc2nc(CCOC)no2)no1 (configuration not stated) | -10.8% |
| CCOc1cccc(C(=O)NCCC(=O)Nc2ccncc2)c1 | 2.37% |
| Cn1c2c(c(=O)n1C)CN(C(=O)c1cccc(F)c1)CCC2 | -101% |
| Cc1nc2c(c(NC(C)C)n1)CCN(C(=O)CCO)CC2 | -109% |
| CN(C)C(=O)CO[C@H]1CO[C@@]2(CCN(S(C)(=O)=O)C2)C1 | -106% |
| O=C(c1ncccn1)N1C[C@@H]2COC[C@]2(COc2cccnc2)C1 | -91.5% |
| O=S(=O)(NCc1cc2n(n1)CCNC2)c1ccc(OC(F)(F)F)cc1 | 11.5% |
| OC1(CN2CCCCC2)CCN(c2cccc(C(F)(F)F)n2)C1 (configuration not stated) | -10.4% |
| CCCOCC(=O)N1CCCC(c2nnc(CN3CCCCC3)n2C)C1 (configuration not stated) | -2.34% |
| Cc1ncsc1CN(Cc1ccccc1)Cc1ncc[nH]1 | -3.22% |
| CCN(Cc1ccccc1)C(=O)CCN1CC(O)C1 | 7.48% |
| Cc1ccc(CN(CCN(C)C)C(=O)Nc2cnn(C)c2)s1 | 4.16% |
| CC(C)=CCC1(C(=O)O)CCCN(c2cc(N)ncn2)C1 (configuration not stated) | 10.1% |
| CO[C@@]1(C)C[C@@H](O)C12CCN(C(=O)CCn1c(C)cccc1=O)CC2 | 3.43% |
| CC(=O)N[C@@H]1CN(CC(=O)NCc2ccccc2C)C[C@H]1C(C)C | 4.25% |
| O=C(Cn1cccc1)NCC1CCN(Cc2cc3ccccc3[nH]2)C1 (configuration not stated) | 12.6% |
| CC(=O)NC1CCN(c2nc(N(C)C)nc3c2CCCC3)CC1 | -10.7% |
| Cc1cc(NCC2CCS(=O)(=O)C2)n2nc(C)cc2n1 (configuration not stated) | 1.41% |

| SMILES | cytotoxicity at 10 µM |
| --- | --- |
| Cc1ncc(C)c(N2CCC(CCc3ccccc3)(C(=O)O)CC2)n1 | 3.49% |
| COc1ccc(CC2CN(C(=O)c3ocnc3C)CCO2)cc1 (configuration not stated) | 11.4% |
| Cc1ccsc1CN(C)CCc1scnc1C | -17.6% |
| c1ccc(CCN2CCCC(Cn3ccnc3)C2)cc1 (configuration not stated) | 1.43% |
| Cc1ccccc1N1CCN(C2CCCN(C(=O)CCC(C)C)C2)CC1 (configuration not stated) | -5.95% |
| O=C(O)c1ccccc1-c1c(-c2ccccc2)ncn1C[C@H]1CCCN1 | 6.07% |
| O=C(c1cnc(O)cn1)N(Cc1ccsc1)CC1CCCO1 (configuration not stated) | 3.7% |
| Cc1nc(N(C)C/C=C/c2ccccc2)c2cnn(C)c2n1 | 0.0448% |
| O=C1CCCN1CCc1noc(-c2ccc3[nH]cnc3c2)n1 | 8.74% |
| COc1cccc(C(C(=O)O)N(C)Cc2ccc(C)o2)c1 (configuration not stated) | -1.35% |
| Cc1cnc(N(C)Cc2cnc3ccccc3n2)nc1N(C)C | 6.7% |
| COCC1CCN(S(=O)(=O)N2C[C@H](c3ccccc3)[C@@H](N)C2)CC1 | 1.12% |
| COc1ccc(CN2CCN(C3CCc4ccccc4C3)CC2)cc1O (configuration not stated) | -6.55% |
| Cc1nc(N2C[C@@H](CN3CCCCC3)[C@@H](CO)C2)c2sccc2n1 | -5.12% |
| Cc1nn(C)c2nc(NCCCN3CCCC(CO)C3)sc12 (configuration not stated) | -14.2% |
| CC(=O)N1CCC(N[C@@H]2CC[C@@H]2NS(=O)(=O)c2cccnc2)CC1 | 2.98% |
| CCc1noc(C)c1C(=O)N1C[C@H](NS(C)(=O)=O)[C@@H](C2CC2)C1 | 1.23% |
| Cc1ccccc1CSc1nc(N)cc(N2CCOCC(CO)C2)n1 (configuration not stated) | -9.23% |
| Cc1nc(N)sc1C(=O)N1CCC(C(O)Cc2ccccc2)CC1 (configuration not stated) | 2.29% |
| O=C(CCc1cc2n(n1)CCCN(C(=O)c1ccccn1)C2)NC1CC1 | -13.7% |
| Cc1cc(CN2CCCC2c2noc(C(C)C)n2)on1 (configuration not stated) | -0.713% |
| CN1CCN(C2CCN(CCCOc3ccc(F)cc3)CC2)C1=O | 0.28% |
| Cc1cc(CN2CCCC2c2c(C)nn(C)c2Cl)on1 (configuration not stated) | -4.77% |

| SMILES | cytotoxicity at 10 µM |
| --- | --- |
| Cc1nc2ccnn2c(C)c1CCC(=O)N1CCN(CCO)CC1 | -6.29% |
| CC(C)(CNC(=O)COc1cccc(F)c1)C(N)=O | -4.89% |
| O=C(CCc1ccc(F)cc1)NS(=O)(=O)c1ccc2c(c1)OCCCO2 | 4.4% |
| CCc1ncc2c(n1)CN(Cc1nc(-c3ccccn3)no1)CC2 | -20.9% |
| COc1c(CNC2CCOc3ccccc32)c(C(C)C)nn1C (configuration not stated) | -0.169% |
| Cc1ncsc1C(=O)N(C)Cc1ccncc1 | -0.524% |
| CNS(=O)(=O)Cc1ccc(CNC(=O)Nc2cccnc2)cc1 | 0.684% |
| Cc1ccc(S(=O)(=O)Nc2ccc(=O)n(C)c2)cc1 | 1.07% |
| Cc1cnn(CC(C)NCc2csc(-c3cnn(C)c3)n2)c1 (configuration not stated) | 5.32% |
| CCOc1ncccc1C(=O)N1CCCCC1c1nccs1 (configuration not stated) | -8.7% |
| COCC(=O)N1CCC2(CC1)NC(=O)c1ccccc12 | 3.15% |
| COCCN1CCOCC2(CCCN(Cc3cccc(F)c3)C2)C1 (configuration not stated) | 0.346% |
| CNC(=O)[C@@H]1C[C@H]2CN(Cc3nccs3)C[C@H]2N1C | 7.73% |
| Cn1nc(CN2CCCCC2)c2c1CN(C(=O)c1cccc(C#N)c1)C2 | -2.21% |
| O=C1CCC2(CCN(Cc3ccc(F)cc3)CC2)N1Cc1ccccc1 | -1.63% |
| Cc1csc([C@H]2C[C@H]3CN(Cc4cc(C)on4)CC[C@@H]3O2)n1 | -98% |
| Cc1cccc(-c2ccc3nc(C4CCN(CC5CC5)CC4)nn3c2)c1 | -12.2% |
| Cc1c(C2N3CC4(C)CN2CC(C)(C3)C4=O)[nH]c(=O)[nH]c1=O (configuration not stated) | 6.57% |
| c1ccc(-c2nnc(CN3C[C@H]4CC[C@@H](C3)N(CC3CCC3)C4)o2)cc1 | -8.51% |
| O=c1[nH][nH]c2cn(-c3ccc(Br)cc3)c(=O)n12 | -11.8% |
